This note sets out measurements from ChEMBL document CHEMBL1156663, “11-Hydroxymonocerin from the plant endophytic fungus Exserohilum rostratum” (J Nat Prod, 2008).

Structures are written as SMILES.

One assay has as its system HepG2. Kind of assay: Cytotoxicity against human HepG2 cells at 20 ug/mL by MTT assay. The class given is functional, cell-based. (In general: Tetrazolium dyes change colour on reduction, which living cells bring about.)
The test system of the next assay is KATO3. Kind of assay: Cytotoxicity against human KATO3 cells at 20 ug/mL by MTT assay. The format is functional, cell-based.
A further assay concerns Plasmodium falciparum. Kind of assay: Antimalarial activity against multidrug-resistant Plasmodium falciparum K1. The class given is functional, organism-based. The gist of the method: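 In vitro microculture radioisotope assay against P. falciparum K1 (multidrug-resistant), parasites maintained in continuous culture; IC50 determined, dihydroartemisinin run as positive control.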

The next assay concerns BT-474. The assay can be described thus: Cytotoxicity against human BT474 cells at 20 ug/mL by MTT assay. The format is functional, cell-based.
A further assay deals with SW-620. The assay can be described thus: Cytotoxicity against human SW620 cells at 20 ug/mL by MTT assay. The class given is functional, cell-based.
The subject of another assay is CHAGO. The assay can be described thus: Cytotoxicity against human CHAGO cells at 20 ug/mL by MTT assay. The format is functional, cell-based.

Turning to `CC[C@@H](O)[C@@H]1C[C@@H]2OC(=O)c3c(cc(OC)c(OC)c3O)[C@@H]2O1`, the Activity entry with HepG2, in the assay with KATO3, in the assay with BT-474, in the assay with SW-620 and in the assay on CHAGO was “Not toxic” each time. Also, the IC50 in the assay with Plasmodium falciparum is 7.7 µM.

Take `CCC[C@H]1C[C@H]2OC(=O)c3c(cc(OC)c(OC)c3O)[C@H]2O1` [MONOCERIN]: the Activity entry with HepG2, in the assay on KATO3, with BT-474, in the assay on SW-620 and in the assay with CHAGO was “Not toxic” each time. The IC50 with Plasmodium falciparum came to 0.68 µM.

For the molecule `CC[C@@H](OC(C)=O)[C@@H]1C[C@@H]2OC(=O)c3c(cc(OC)c(OC)c3OC(C)=O)[C@@H]2O1`, the Activity result with HepG2, in the assay on KATO3, in the assay on BT-474, with SW-620 and with CHAGO was “Not toxic” in each case. The IC50 in the assay with Plasmodium falciparum turned out to be 9.1 µM.

Take `CCC[C@@H]1C[C@@H]2OC(=O)c3c(cc(OC)c(OC)c3OC(C)=O)[C@@H]2O1`: the Activity entry in the assay on HepG2, in the assay with KATO3, with BT-474, with SW-620 and in the assay on CHAGO was “Not toxic” throughout. In the assay with Plasmodium falciparum, this molecule showed an IC50 of 0.82 µM.

Broadly, the IC50 is the midpoint of a concentration-inhibition curve.
